Results from different studies.
Compare with care: the assays were run in different laboratories.
MAP3K11: Mitogen-activated protein kinase kinase kinase 11 (MAP3K11, Homo sapiens, UniProt Q16584)
CDKL1: Cyclin-dependent kinase-like 1 (CDKL1, Homo sapiens, UniProt Q00532)

Compound | target | assay | test system | conditions | measurement | value
Nc1ncnc2occ(-c3ccc(NC(=O)Nc4cc(C(F)(F)F)ccc4F)cc3)c12 | Serine/threonine-protein kinase 36 (STK36, Homo sapiens, UniProt Q9NRP7) | cell-free assay, inhibitor |  | 20 µM | remaining signal | 87%
Cc1ccc(NC(=O)c2ccc(C)c(C(F)(F)F)c2)cc1C#Cc1nn(C2CCC(O)CC2)c2ncnc(N)c12 (stereo not drawn) | Hepatocyte growth factor receptor (MET, Homo sapiens, UniProt P08581) | cell-free assay |  | 10 µM | remaining signal | 133%
c1cc(CN2CCOCC2)cc(Nc2ncc(C3CC3)c(NCCc3c[nH]cn3)n2)c1 | MAP3K11 | enzyme activity, inhibitor, radiometric |  | 1 µM | remaining activity | 27%
Cn1c2c(c3ccccc31)C(C#N)C(C)(C)NC2=O (stereo not drawn) | CDKL1 | thermal stability, DSF |  | 10 µM | ΔTm | -0.1 °C
c1cc(-c2nnc3scnn23)ccn1 | Type II inositol 1,4,5-trisphosphate 5-phosphatase (Homo sapiens, UniProt P32019) | enzyme activity, inhibitor |  |  | Emax | 100%
Cn1c2c(c3ccc(Cl)c(Cl)c31)C(C#N)C1(CCNCC1)NC2=O (racemic) | CDKL1 | thermal stability, DSF |  | 10 µM | ΔTm | 0.9 °C
CCN1CCN(Cc2ccc(NC(=O)c3ccc(C)c(Oc4ccnc5[nH]ccc45)c3)cc2C(F)(F)F)CC1 | Eukaryotic elongation factor 2 kinase (EEF2K, Homo sapiens, UniProt O00418) | target engagement in cells, inhibitor, chemoproteomics | Huh-7 | 10 µM | inhibition | -20.2%
NS(=O)(=O)c1ccc(CNc2nc(Nc3cccc(NC(=O)N4CCCC4)c3)ncc2Br)cc1 | MAP3K11 | enzyme activity, inhibitor, radiometric |  | 1 µM | remaining activity | 24%
CCN1CCC2(CC1)NC(=O)c1c(c3ccc(Cl)c(Cl)c3n1C)C2C#N (racemic) | CDKL1 | thermal stability, DSF |  | 10 µM | ΔTm | -0.1 °C
NS(=O)(=O)c1ccc(CNc2nc(Nc3cccc(CN4CCOCC4)c3)ncc2C2CC2)cc1 | MAP3K11 | enzyme activity, inhibitor, radiometric |  | 1 µM | remaining activity | 68%
CN1CCC2(CC1)NC(=O)c1c(c3ccc(Cl)c(Cl)c3n1C)C2C#N (racemic) | CDKL1 | thermal stability, DSF |  | 10 µM | ΔTm | 0 °C
Cc1cnc(NC2CCOCC2)nc1-n1cnc(C(=O)NC(CN)c2cc(F)cc(Cl)c2)c1 (stereo not drawn) | Hepatocyte growth factor receptor (MET, Homo sapiens, UniProt P08581, M1250T) | enzyme activity, inhibitor, radiometric |  | 1 µM | remaining activity | 100%
NS(=O)(=O)c1ccc(CNc2ccnc(Nc3cccc(CN4CCOCC4)c3)n2)cc1 | MAP3K11 | enzyme activity, inhibitor, radiometric |  | 1 µM | remaining activity | 95%
Cn1c2c(Cl)c(Cl)ccc2c2cc[nH]c(=O)c21 | TRAF2 and NCK-interacting protein kinase (TNIK, Homo sapiens, UniProt Q9UKE5) | thermal stability, DSF |  | 10 µM | ΔTm | 0.7 °C
NS(=O)(=O)c1ccc(CNc2nc(Nc3cccc(NC(=O)N4CCCC4)c3)ncc2C2CC2)cc1 | MAP3K11 | enzyme activity, inhibitor, radiometric |  | 1 µM | remaining activity | 72%
N#CC1c2c([nH]c3c(Cl)c(Cl)ccc23)C(=O)NC12CCCCC2 (racemic) | CDKL1 | thermal stability, DSF |  | 10 µM | ΔTm | 0.2 °C
Cc1nn(CC(F)(F)F)cc1Nc1ncc(C2CC2)c(NCCc2c[nH]cn2)n1 | Serine/threonine-protein kinase ULK1 (ULK1, Homo sapiens, UniProt O75385) | enzyme activity, inhibitor, radiometric |  | 1 µM | remaining activity | 78%
Cc1cc(NC(=O)c2cccc3cc(-c4cccc5[nH]nc(N)c45)ccc23)ccc1F | Hepatocyte growth factor receptor (MET, Homo sapiens, UniProt P08581, Y1230C) | enzyme activity, inhibitor |  | 0.1 µM | activity vs control | 92%
